Source: ChEMBL document CHEMBL4196210, “Depsipeptides Featuring a Neutral P1 Are Potent Inhibitors of Kallikrein-Related Peptidase 6 with On-Target Cellular Activity” (J Med Chem, 2018)
Activity calls are given as the source filed them. The rule behind the calls is not given here.

Columns and labels:
[1] = molecular target: T1, Prostate-specific antigen (Homo sapiens) (UniProt P07288); experiment: Binding affinity to KLK3 in human LNCAP cells conditioned medium at 50 uM pre-incubated for 30 mins by activity-based probe based in-gel fluorescence assay; assay type: cell-based
T1 sequence (whole entry): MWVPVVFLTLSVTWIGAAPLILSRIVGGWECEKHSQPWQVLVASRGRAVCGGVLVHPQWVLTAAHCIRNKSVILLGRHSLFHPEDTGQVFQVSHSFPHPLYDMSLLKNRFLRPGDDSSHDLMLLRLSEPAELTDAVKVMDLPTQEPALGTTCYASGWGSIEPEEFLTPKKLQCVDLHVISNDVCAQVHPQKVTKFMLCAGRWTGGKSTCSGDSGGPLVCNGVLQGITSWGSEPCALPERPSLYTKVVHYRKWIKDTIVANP

Kallikrein-4 [2] = molecular target: T2, Kallikrein-4 (Homo sapiens, UniProt Q9Y5K2); experiment: Inhibition of N-terminal FLAG-tagged and C-terminal His tagged pro-KLK4 (unknown origin) expressed in Escherichia coli in presence of thermolysin pre-incubated for 10 mins before Boc-FSR-AMC substrate addition and measured after 20 mins by fluorescence based assay
[3] = Stability in DMEM supplemented with 10% (v/v) fetal bovine serum at 10 uM at 37 degC assessed as half life by HPLC-MS method; assay type: physicochemical; conditions: cattle, DMEM with 10% (v/v) fetal bovine serum
Procedure, shortened: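 Compound at 10 µM (0.2% DMSO) in DMEM with 10% FBS, 2 mM L-glutamine and 1% penicillin/streptomycin, plus 10 µM triazole internal standard, held at 37 °C. Sampled hourly to 10 h, then at 24 h, by HPLC-MS in SIM mode for parent and hydrolysis product.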

Detroit 562 [4] = experiment: Effect on EMT switch in human Detroit 562 cells at 100 to 500 nM incubated for 48 hrs; assay type: ADME, cell-based; conditions: detroit 562, 48 h, 0.5 µM
Kallikrein-8 = molecular target: T3, Kallikrein-8 (Homo sapiens, UniProt O60259); experiment: Inhibition of KLK8 (unknown origin) expressed in Pichia pastoris pre-incubated for 10 mins before Boc-ValProArg-AMC substrate addition and measured after 30 mins by fluorescence based assay
T3 sequence (O60259 whole entry): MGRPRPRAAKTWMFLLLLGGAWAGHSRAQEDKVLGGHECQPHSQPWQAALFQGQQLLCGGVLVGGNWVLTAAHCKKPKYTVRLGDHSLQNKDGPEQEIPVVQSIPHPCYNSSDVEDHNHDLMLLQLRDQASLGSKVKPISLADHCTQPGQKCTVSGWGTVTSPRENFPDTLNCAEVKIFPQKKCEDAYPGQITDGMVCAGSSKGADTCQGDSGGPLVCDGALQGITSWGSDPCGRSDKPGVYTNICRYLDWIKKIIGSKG

[5] = molecular target: Kallikrein-5 (Homo sapiens) (UniProt Q9Y337); experiment: Binding affinity to KLK5 in human VCAP cells conditioned medium at 50 uM pre-incubated for 30 mins by activity-based probe based in-gel fluorescence assay; assay type: cell-based
Kallikrein-7 [6] = molecular target: T4, Kallikrein-7 (Homo sapiens, UniProt P49862); experiment: Inhibition of KLK7 (unknown origin) expressed in Pichia pastoris pre-incubated for 10 mins before Leu-Leu-Val-Tyr-AMC substrate addition and measured after 30 mins by fluorescence based assay
Procedure, shortened: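 KLK7 at 33 nM final in 100 mM phosphate, 0.01% Tween-20, pH 8.5, with inhibitor (1:3 dilutions) or 2% DMSO for 10 min at rt. Reaction started with Leu-Leu-Val-Tyr-AMC at 500 µM final. Fluorescence (ex 380/em 460) read every 60 s for 30 min. Triplicates.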
Target sequence in this assay (P49862 whole entry): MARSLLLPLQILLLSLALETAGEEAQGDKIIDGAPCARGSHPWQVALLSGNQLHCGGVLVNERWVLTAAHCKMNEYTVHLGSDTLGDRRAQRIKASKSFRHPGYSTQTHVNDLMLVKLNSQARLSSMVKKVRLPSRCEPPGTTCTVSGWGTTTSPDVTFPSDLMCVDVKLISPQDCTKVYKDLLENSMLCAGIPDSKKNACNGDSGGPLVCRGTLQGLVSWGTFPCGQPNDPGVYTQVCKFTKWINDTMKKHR

Kallikrein-4 [7] = molecular target: T2, Kallikrein-4; experiment: Binding affinity to recombinant KLK4 (unknown origin) at 50 uM pre-incubated with conditioned medium for 30 mins by activity-based probe based in-gel fluorescence assay
CAL-27 [8] = experiment: Effect on cell proliferation of human CAL27 cells at 100 to 500 nM incubated for 48 hrs by BrdU incorporation assay; assay type: ADME, cell-based; conditions: cal-27, 48 h, 0.5 µM
Kallikrein-7 [9] = molecular target: T4, Kallikrein-7; experiment: Binding affinity to recombinant KLK7 (unknown origin) at 50 uM pre-incubated with conditioned medium for 30 mins by activity-based probe based in-gel fluorescence assay
Target sequence in this assay (P49862 30-253 limits assumed): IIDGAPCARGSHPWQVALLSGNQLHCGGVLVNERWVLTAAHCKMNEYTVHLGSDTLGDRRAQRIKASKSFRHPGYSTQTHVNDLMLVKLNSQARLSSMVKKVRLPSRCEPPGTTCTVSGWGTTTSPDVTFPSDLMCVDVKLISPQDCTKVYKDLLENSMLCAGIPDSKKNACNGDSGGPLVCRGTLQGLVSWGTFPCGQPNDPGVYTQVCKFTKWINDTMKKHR

Detroit 562 [10] = experiment: Effect on cell proliferation of human Detroit 562 cells at 100 to 500 nM incubated for 48 hrs by BrdU incorporation assay; assay type: ADME, cell-based; conditions: detroit 562, 48 h, 0.5 µM
Kallikrein-13 = molecular target: T5, Kallikrein-13 (Homo sapiens, UniProt Q9UKR3); experiment: Inhibition of KLK13 (unknown origin) expressed in Pichia pastoris pre-incubated for 10 mins before Boc-ValProArg-AMC substrate addition and measured after 30 mins by fluorescence based assay
T5 sequence (Q9UKR3 whole entry): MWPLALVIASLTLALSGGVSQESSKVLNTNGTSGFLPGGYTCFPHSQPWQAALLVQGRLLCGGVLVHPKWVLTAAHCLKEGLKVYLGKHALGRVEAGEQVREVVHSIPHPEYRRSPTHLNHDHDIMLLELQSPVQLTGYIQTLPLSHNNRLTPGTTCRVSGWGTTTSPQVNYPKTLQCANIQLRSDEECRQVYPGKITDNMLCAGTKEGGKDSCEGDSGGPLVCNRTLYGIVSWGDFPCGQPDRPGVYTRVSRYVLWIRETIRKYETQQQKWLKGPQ

Trypsin [11] = molecular target: T6, Trypsin (Homo sapiens, UniProt P07477+P07478+P35030); experiment: Inhibition of trypsin (unknown origin) pre-incubated for 30 mins before N-Boc-FSR-AMC substrate addition and measured after 30 mins; assay type: protein assay
CAL-27 [12] = experiment: Effect on EMT switch in human CAL27 cells at 100 to 500 nM incubated for 48 hrs; assay type: ADME, cell-based; conditions: cal-27, 48 h, 0.5 µM
Kallikrein-14 = molecular target: T7, Kallikrein-14 (Homo sapiens, UniProt Q9P0G3); experiment: Inhibition of KLK14 (unknown origin) expressed in Pichia pastoris pre-incubated for 10 mins before Boc-ValProArg-AMC substrate addition and measured after 30 mins by fluorescence based assay
T7 sequence (Q9P0G3 whole entry): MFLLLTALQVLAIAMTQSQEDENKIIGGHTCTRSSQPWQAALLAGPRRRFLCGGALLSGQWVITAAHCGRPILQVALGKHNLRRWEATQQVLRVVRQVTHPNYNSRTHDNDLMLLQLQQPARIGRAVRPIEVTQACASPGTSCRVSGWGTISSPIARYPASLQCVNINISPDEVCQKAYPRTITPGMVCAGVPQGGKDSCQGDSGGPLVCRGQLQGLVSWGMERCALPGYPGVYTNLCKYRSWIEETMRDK

Trypsin [13] = molecular target: T6, Trypsin; experiment: Binding affinity to recombinant trypsin (unknown origin) at 50 uM pre-incubated with conditioned medium for 30 mins by activity-based probe based in-gel fluorescence assay; assay type: protein assay
Kallikrein-5 = molecular target: T8, Kallikrein-5 (Homo sapiens, UniProt Q9Y337); experiment: Inhibition of KLK5 (unknown origin) expressed in Pichia pastoris pre-incubated for 10 mins before Boc-ValProArg-AMC substrate addition and measured after 30 mins by fluorescence based assay
T8 sequence (Q9Y337 whole entry): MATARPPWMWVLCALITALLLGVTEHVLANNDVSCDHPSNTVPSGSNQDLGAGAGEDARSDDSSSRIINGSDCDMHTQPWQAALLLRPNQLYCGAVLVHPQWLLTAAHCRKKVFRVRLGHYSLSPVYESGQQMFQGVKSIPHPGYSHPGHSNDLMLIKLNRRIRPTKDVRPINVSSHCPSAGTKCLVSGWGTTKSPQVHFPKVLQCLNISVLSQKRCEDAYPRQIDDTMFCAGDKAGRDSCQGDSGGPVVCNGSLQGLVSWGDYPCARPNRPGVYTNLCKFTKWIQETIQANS

T2 sequence (Q9Y5K2 whole entry): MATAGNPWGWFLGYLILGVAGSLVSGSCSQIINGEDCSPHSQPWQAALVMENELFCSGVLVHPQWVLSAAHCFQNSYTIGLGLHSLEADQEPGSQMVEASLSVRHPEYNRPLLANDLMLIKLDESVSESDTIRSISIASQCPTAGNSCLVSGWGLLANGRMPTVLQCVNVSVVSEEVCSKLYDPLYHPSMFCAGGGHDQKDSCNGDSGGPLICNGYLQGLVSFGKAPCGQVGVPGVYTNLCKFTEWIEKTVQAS

Activity [1]: inactive | IC50 (Kallikrein-4 [2]): > 200 µM | half-life at 10 µM [3]: 4.22 h | IC50 (Kallikrein-8): > 10 µM | Activity [5]: inactive | IC50 (Kallikrein-7 [6]): 73 µM | Activity (Kallikrein-4 [7]): inactive | Activity (Kallikrein-7 [9]): inactive | IC50 (Kallikrein-13): > 10 µM | IC50 (Trypsin [11]): 21 µM | IC50 (Kallikrein-14): 10.3 µM | Activity (Trypsin [13]): inactive | IC50 (Kallikrein-5): 1.1 µM
Structure (SMILES): Cc1nn(-c2ccccc2)c(C)c1NC(=O)COC(=O)Cc1c(C)[nH]c2ccccc12
Activity (Detroit 562 [4]): Non-Toxic | Activity (CAL-27 [8]): Non-Toxic | Activity (Detroit 562 [10]): Non-Toxic | Activity (CAL-27 [12]): Non-Toxic
